Assay results reported in ChEMBL document CHEMBL1158053, “Polyoxygenated sterols from the Formosan soft coral Sinularia gibberosa” (J Nat Prod, 2006).
≈ marks a conversion by molar mass, not a printed value. Calls of active or inactive are those of the source. The rule behind the calls is not given here.

Tests used:
[1] = tested on: MDA-MB-231; assay: Cytotoxicity against human MDA-MB-231 cells by MTT assay; assay type: functional, cell-based
Outline: (§1)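 ATCC-sourced tumour lines (HepG2, MCF7, MDA-MB-231, A-549) were tested with the MTT colorimetric method.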

[2] = tested on: A549; assay: Cytotoxicity against human A549 cells by MTT assay; assay type: functional, cell-based; outline: as §1
[3] = tested on: RAW264.7; assay: Antiinflammatory activity against LPS-stimulated mouse RAW264.7 cells assessed as inhibition of iNOS expression at 10 uM after 16 hrs by immunoblot analysis relative to control; assay type: functional
Outline: (§2)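 RAW 264.7 murine macrophages (ATCC TIB-71) grown in DMEM with 10% heat-inactivated FBS, 37 °C, 5% CO2. Cells activated with E. coli LPS (0.01 µg/mL) for 16 h with or without compound. Lysates were loaded at equal protein and analysed by SDS-PAGE and Western blot. Antibodies were anti-iNOS and anti-COX-2 (1:1000, 180 min), with β-actin reprobe as loading control. ECL detection. Intensity expressed relative to LPS-only group (100%); mean ± SD, n = 3.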

[4] = tested on: RAW264.7; assay: Antiinflammatory activity against LPS-stimulated mouse RAW264.7 cells assessed as inhibition of COX2 expression at 10 uM after 16 hrs by immunoblot analysis relative to control; assay type: functional; outline: as §2
[5] = tested on: RAW264.7; assay: Cytotoxicity against mouse RAW264.7 cells assessed as cell survival at 10 uM by trypan blue staining; assay type: cell-based; conditions: raw264.7, 10 µM
Outline: (§3)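 RAW 264.7 macrophages (DMEM, 10% heat-inactivated FBS, 37 °C, 5% CO2) were exposed to compound at 10 or 100 µM alongside the LPS-activation protocol. Viability was scored by trypan blue staining.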

[6] = Cytotoxicity against human Hep G2 cells by MTT assay; assay type: functional, cell-based; conditions: HepG2; outline: as §1
[7] = tested on: MCF7; assay: Cytotoxicity against human MCF7 cells by MTT assay; assay type: functional, cell-based; outline: as §1
[8] = tested on: RAW264.7; assay: Cytotoxicity against mouse RAW264.7 cells assessed as cell loss at 100 uM by trypan blue staining; assay type: cell-based; conditions: raw264.7, 100 µM; outline: as §3
[9] = tested on: RAW264.7; assay: Cytotoxicity against mouse RAW264.7 cells assessed as decrease in beta-actin at 100 uM by trypan blue staining; assay type: cell-based; conditions: raw264.7, 100 µM

Structure (SMILES) | IC50 [1] | IC50 [2] | Activity [3] | Activity [4] | Activity [5] | IC50 [6] | IC50 [7] | Activity [8] | Activity [9]
C=C(CC[C@@H](C)[C@H]1CC[C@H]2[C@@H]3C[C@@H]4O[C@@]45C[C@@H](O)C[C@H](O)[C@]5(C)[C@H]3CC[C@]12C)C(C)C [GIBBEROEPOXYSTEROL] | 15.9 µg/mL (≈ 36.9 µM) | 15.5 µg/mL (≈ 36 µM) |  |  |  |  |  |  | 
C=C(/C=C/[C@@H](C)[C@H]1CC[C@H]2[C@@H]3CC(=O)[C@]4(O)C[C@@H](O)C[C@H](O)[C@]4(C)[C@H]3CC[C@]12C)C(C)C [GIBBEROKETOSTEROL B] | > 30 µg/mL | > 30 µg/mL | inactive | inactive | Non-toxic | > 30 µg/mL | > 30 µg/mL |  | 
C=C(/C=C/[C@@H](C)[C@H]1CC[C@H]2[C@@H]3CC(=O)[C@H]4C[C@@H](O)C[C@H](O)[C@]4(C)[C@H]3CC[C@]12C)C(C)C [GIBBEROKETOSTEROL C] | > 30 µg/mL | > 30 µg/mL |  |  |  | > 30 µg/mL | > 30 µg/mL |  | 
C=C(CC[C@@H](C)[C@H]1CC[C@H]2[C@@H]3CC(=O)[C@]4(O)C[C@@H](O)C[C@H](O)[C@]4(C)[C@H]3CC[C@]12C)C(C)C [GIBBEROKETOSTEROL] | 14.4 µg/mL (≈ 32.2 µM) | 14.5 µg/mL (≈ 32.5 µM) | 44.5% | 68.3% | Non-toxic | 13 µg/mL (≈ 29.1 µM) | 14.1 µg/mL (≈ 31.6 µM) | 38.4% | Active
